Measured values of several laboratories.
Protocols differ between the studies behind these lines.
SIGMAR1: Sigma non-opioid intracellular receptor 1 (SIGMAR1, Homo sapiens, UniProt Q99720)
BMX: Cytoplasmic tyrosine-protein kinase BMX (BMX, Homo sapiens, UniProt P51813)
OPRK1: Kappa-type opioid receptor (OPRK1, Homo sapiens, UniProt P41145)
HTR2A: 5-hydroxytryptamine receptor 2A (HTR2A, Homo sapiens, UniProt P28223)
SLC18A3: Vesicular acetylcholine transporter (SLC18A3, Homo sapiens, UniProt Q16572)

| SMILES | target | read-out | mode | method | setting | Ki [nM] |
| --- | --- | --- | --- | --- | --- | --- |
| OCCOCCN1CCN(C(c2ccccc2)c2ccc(Cl)cc2)CC1 (stereo not shown) | SIGMAR1 | ligand displacement | – | radioligand | – | 437 |
| Cn1cc(-c2cc(F)cc(N3CCn4c(cc5c4CCCC5)C3=O)c2CO)cc(Nc2ccc(N3CCN(C4COC4)CC3)cn2)c1=O | BMX | enzyme activity | inhibitor | FRET | – | 83.2 |
| Cc1cc(O)cc(C)c1C[C@H](N)C(=O)N1CCc2ccc(Cc3cccc(N)c3)cc2C1 | OPRK1 | ligand displacement | – | radioligand | cell membranes | 28 |
| N[C@@H](C[C@]1(C(=O)O)C[C@H]2OC[C@@H](O)[C@@H](O)[C@H]2O1)C(=O)O | Glutamate receptor ionotropic, kainate 2 (Grik2, Rattus norvegicus, UniProt P42260, Y443F) | ligand displacement | – | radioligand | – | 895 |
| CN(C)CCCC1(c2ccc(F)cc2)OCc2cc(C#N)ccc21 (stereo not shown) | SIGMAR1 | ligand displacement | – | radioligand | – | 182 |
| Cc1cccc(Cc2ccc3c(c2)CN(C(=O)[C@@H](N)Cc2c(C)cc(O)cc2C)CC3)c1 | OPRK1 | ligand displacement | – | radioligand | cell membranes | 2.7 |
| CN1CCN(CCc2ccc(Cl)c(Cl)c2)CC1 | SIGMAR1 | ligand displacement | – | radioligand | – | 9.48 |
| Cc1nc2n(c(=O)c1CCN(C)CCc1c[nH]c3ccccc13)CCCC2 | HTR2A | ligand displacement | – | radioligand | cell membranes | 237 |
| CN(CCCN1c2ccccc2CCc2ccccc21)CC(=O)c1ccc(Cl)cc1 | SIGMAR1 | ligand displacement | – | radioligand | – | 7090 |
| [C-]#[O+] | cooS2 (Carboxydothermus hydrogenoformans, UniProt Q9F8A8) | enzyme activity | inhibitor | – | – | 5400 |
| Cn1cc(-c2cccc(N3CCc4c(sc5c4CC(C)(C)C5)C3=O)c2CO)cc(Nc2ccncn2)c1=O | BMX | enzyme activity | inhibitor | FRET | – | > 3330 |
| CNC(=O)[C@H]1[Se][C@@H](n2cnc3c(NCc4cccc(Cl)c4)nc(Cl)nc32)[C@H](O)[C@@H]1O | Adenosine receptor A2a (ADORA2A, Homo sapiens, UniProt P29274) | ligand displacement | – | radioligand | cell membranes | ~200 |
| CCOC(=O)C(CC)(CCCSC)NC(=O)c1ccc(C2CC2)c(Cc2ccc(F)cc2)n1 (stereo not shown) | Cannabinoid receptor 1 (CNR1, Homo sapiens, UniProt P21554) | ligand displacement | – | radioligand | cell membranes | 8.5 |
| COc1cc2c(cc1OC)CN(CCc1ccc(NC(=O)c3cccc4c(=O)c5cccc(OC)c5[nH]c34)cc1)CC2 | SIGMAR1 | ligand displacement | – | radioligand | – | > 10000 |
| CCCC[C@@H](NC(=O)[C@@H](N)Cc1c(C)cc(O)cc1C)C(=O)NCC(=O)N[C@@H](Cc1ccc(F)cc1)C(=O)N(C)CCC[C@@]1(c2ccc(F)cc2)OCc2cc(C#N)ccc21 | OPRK1 | cell-free assay | – | – | – | 3 |
| O=C(c1ccc(F)cc1)C1CCN(C2Cc3c(cccc3OCCF)CC2O)CC1 (single isomer, unassigned; (-)) | SLC18A3 | ligand displacement | – | radioligand | – | 6.98 |
| Fc1ccc2c(C3CCCNC3)noc2c1 (racemic) | HTR2A | ligand displacement | – | radioligand | cell membranes | 284 |
| O=C(CN1CCC(CN2Cc3ccccc3C2=O)CC1)c1ccc(F)cc1 | SIGMAR1 | ligand displacement | – | radioligand | – | 1740 |
| CCCN1CCC[C@@H]2Cc3n[nH]cc3C[C@H]21 | SLC18A3 | ligand displacement | – | radioligand | – | > 1000 |
